An excerpt weighted towards active compounds, which were near 2.6% of everything screened.
UCH37 DUB inh – human UCH37 deubiquitinating enzyme inhibition; Q9Y5K5; purified proteasome/UCH37, Ub-AMC cleavage fluorescence; actives 0.33% (n = 330,000); inhibition, % (concentration not given with the values);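 active = mean inhibition over replicate wells above about 20%, limit read from the data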
Target sequence (Q9Y5K5 whole entry, looked up): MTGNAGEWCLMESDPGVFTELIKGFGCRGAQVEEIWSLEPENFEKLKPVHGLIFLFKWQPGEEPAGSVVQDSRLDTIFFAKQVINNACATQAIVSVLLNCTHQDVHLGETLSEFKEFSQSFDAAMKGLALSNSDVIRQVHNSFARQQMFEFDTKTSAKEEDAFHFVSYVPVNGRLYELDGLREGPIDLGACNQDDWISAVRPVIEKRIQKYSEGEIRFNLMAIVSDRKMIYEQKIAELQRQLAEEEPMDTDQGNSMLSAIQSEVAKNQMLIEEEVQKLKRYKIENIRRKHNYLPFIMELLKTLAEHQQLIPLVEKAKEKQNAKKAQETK
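System: Proteasome-associated human UCH37 deubiquitinase; Input: 0.15 nM proteasome in added enzyme buffer; Also added: Ub-AMC substrate from 1 µM stock; Incubation: 30 min compound-proteasome preincubation then 25 min substrate reaction, room temperature; Detection: fluorescence, ex 355 nm, em 460 nm; Read-out: % inhibition of Ub-AMC cleavage fluorescence; Benchmarks: no-proteasome and no-compound wells.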
SENP7 inh – SENP7 protease inhibition; recombinant SENP7, Z-RLRGG-aminoluciferin luminescence, 40 min; inhibition, % at 5 µM; Q9BQF6; actives 1.5% (n = 330,000);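 active = inhibition above about 50% at the single test dose, limit read from the data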
SENP6 inh – blocks the human protease SENP6; Q9GZR1; Recombinant SENP6 catalytic domain, aminoluciferin luminescence; inhibition, % at 10 µM; actives 1.8% (n = 330,000); AID 2599;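 active = inhibition above about 50% at the single tested dose, limit read from the data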
SENP1 FRET inh – SENP1 (human) catalytic domain inhibition | Q9P0U3 | recombinant SENP1 catalytic domain, CyPet-SUMO1-YPet FRET cleavage | inhibition, % at 10 µM | actives 0.21% (n = 360,000) | AID 624204;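 active = inhibition at least 30% at 10 µM, raw YFP signal under a set limit, fluorescence ratio 0.5 to 1.5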
Target sequence (Q9P0U3 419-644 limits assumed): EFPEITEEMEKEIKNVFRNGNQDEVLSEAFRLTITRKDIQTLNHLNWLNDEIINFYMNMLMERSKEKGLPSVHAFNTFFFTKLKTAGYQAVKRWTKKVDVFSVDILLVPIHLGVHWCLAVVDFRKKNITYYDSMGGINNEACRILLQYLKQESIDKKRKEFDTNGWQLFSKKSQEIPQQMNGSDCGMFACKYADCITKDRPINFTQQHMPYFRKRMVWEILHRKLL
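material = recombinant human SENP1 catalytic domain, His6-tagged | quantity = 20 pM enzyme | reagent = 25 nM SUMO1 FRET substrate | compound dosing = 10 µM single point, 0.5% DMSO | timing = 50 min enzyme reaction, room temperature, light-protected | detection = FRET, CFP and YFP emission | control set = no-enzyme low, enzyme-DMSO high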
SENP8 block-1 – inhibitors of human SENP8 protease | Q96LD8 | recombinant SENP8, Nedd8 substrate fluorescence | inhibition, % at 20 µM | actives 0.64% (n = 360,000); in the data active = inhibition mostly above about 40%, no sharp cut-off; inactive = mostly below about 27%
SENP8 block-2 – blocks the human protease SENP8; Q96LD8; purified SENP8, Z-RLRGG-aminoluciferin cleavage, luminescence; inhibition, % at 10 µM; actives 1.2% (n = 330,000); AID 2540; in the data active = inhibition above about 50%
SENP8 conf – confirmation of human SENP8 protease inhibitors; actives 40% (n = 6,200); Recombinant SENP8, Z-RLRGG-aminoluciferin luminescence, 60 min; inhibition, % at 12.5 µM; shares compounds with SENP7 inh;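 active = mean inhibition across replicates above about 50%, limit read from the data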
SENP6 confirm – human SENP6 inhibition, confirmed | AID 488915 | inhibition, % at 12.5 µM | shares compounds with SENP7 inh | actives 58% (n = 6,200) | recombinant SENP6, Z-RLRGG-aminoluciferin luminescence
SENP7 conf – confirmation of human SENP7 protease inhibitors | shares compounds with SENP7 inh | recombinant SENP7, Z-RLRGG-aminoluciferin luminescence, 40 min | inhibition, % at 12.5 µM | actives 69% (n = 6,200)
Casp3 select – selectivity test for SENP inhibitors: human caspase-3 inhibition | AID 488918 | inhibition, % at 12.5 µM | actives 60% (n = 6,200) | shares compounds with SENP7 inh | purified caspase-3, Z-DEVD-aminoluciferin luminescence, 60 min;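 active = mean inhibition above about 50%, limit read from the data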
SENP luc ctr – interferes with luciferase luminescence in SENP counter-screen; shares compounds with SENP7 inh; Pre-incubated SENP8/Z-RLRGG-aminoluciferin, luciferase luminescence interference; inhibition, % at 12.5 µM; actives 39% (n = 6,200); AID 488919;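 active = mean inhibition above about 50% when retested at one dose, limit read from the data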
Numbers stand for hits.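 The calls were made as follows, unless noted: active = mean inhibition above about 50% in the one-dose retest (limit read from the data); inactive = the rest.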

For CN(C)c1cccc(C(=O)Nc2nc3ccccc3[nH]2)c1 the results were UCH37 DUB inh inactive, SENP7 inh 64.9, SENP6 inh inactive, SENP1 FRET inh inactive, SENP8 block-1 inactive, SENP8 block-2 inactive, SENP8 conf inactive, SENP6 confirm inactive, SENP7 conf 81.2, Casp3 select 73.0 and SENP luc ctr inactive.
`Cc1nc2c(c(=O)n1CCC1=CCCCC1)c1nc3ccccc3nc1n2N=Cc1ccco1` gave UCH37 DUB inh inactive.
For CC(SCC(=O)Nc1ccccc1)c1nc2ccccc2c(=O)[nH]1 (stereo not drawn) the results were UCH37 DUB inh inactive, SENP7 inh inactive, SENP6 inh inactive, SENP1 FRET inh inactive, SENP8 block-1 inactive and SENP8 block-2 inactive.
`CCOC(=O)c1c(N=CN(C)C)sc(C=O)c1-c1ccccc1` gave UCH37 DUB inh inactive.
For Cc1cccc(NC(=O)COC(=O)c2cccc3c2C(=O)c2ccccc2C3=O)c1C the results were UCH37 DUB inh inactive, SENP7 inh inactive, SENP6 inh inactive, SENP1 FRET inh inactive, SENP8 block-1 inactive and SENP8 block-2 inactive.
`Fc1ccc(-c2nc3n(n2)Cc2ccccc2-3)cc1` gave UCH37 DUB inh inactive, SENP7 inh 99.4, SENP6 inh 99.8, SENP1 FRET inh inactive, SENP8 block-1 inactive, SENP8 block-2 95.0, SENP8 conf 92.8, SENP6 confirm 97.5, SENP7 conf 102.4, Casp3 select 97.6 and SENP luc ctr 64.2.
Cc1ccc(-c2nc3ccccc3nc2NN)cc1 was read as SENP7 inh 79, SENP6 inh 91, SENP1 FRET inh inactive, SENP8 block-1 inactive, SENP8 block-2 85, SENP8 conf inactive, SENP6 confirm 67, SENP7 conf 92, Casp3 select 74 and SENP luc ctr inactive.
For CN1/C(=C/C=NNC(=O)c2ccc([N+](=O)[O-])cc2)C(C)(C)c2ccccc21 the results were UCH37 DUB inh inactive.
`Nc1nc(Nc2ccccc2F)sc1C(=O)c1ccccc1` gave UCH37 DUB inh inactive, SENP7 inh inactive, SENP6 inh 71.6, SENP1 FRET inh inactive, SENP8 block-1 inactive, SENP8 block-2 59.4, SENP8 conf 74.5, SENP6 confirm 69.4, SENP7 conf 86.2, Casp3 select inactive and SENP luc ctr 75.6.
`Cc1ccc(C=Nn2c(C)nnc2C)s1` gave UCH37 DUB inh inactive.
For Cc1ccc(CS(=O)(=O)c2ccccc2-c2nnc(-c3ccc(Cl)cc3)o2)cc1 the results were UCH37 DUB inh inactive, SENP7 inh inactive, SENP6 inh inactive, SENP1 FRET inh inactive, SENP8 block-1 inactive and SENP8 block-2 inactive.
Screening O=C(/C=C/Nc1ccc(F)cc1F)c1ccco1 returned UCH37 DUB inh inactive, SENP7 inh 90, SENP6 inh 87, SENP1 FRET inh inactive, SENP8 block-1 inactive, SENP8 block-2 87, SENP8 conf 91, SENP6 confirm 97, SENP7 conf 101, Casp3 select 96 and SENP luc ctr 85.
CC(=NNC(=O)CSc1nc2nc(C)cc(C)n2n1)c1ccccc1 was read as UCH37 DUB inh inactive.
Screening COc1c(C=NNc2ccc(C(=O)O)cc2)c(CCN(C)C(C)=O)cc2c1OCO2 returned UCH37 DUB inh inactive.
O=C(Nc1ccccc1F)c1ccc2snnc2c1 was read as UCH37 DUB inh inactive, SENP7 inh inactive, SENP6 inh 51.2, SENP1 FRET inh inactive, SENP8 block-1 inactive, SENP8 block-2 inactive, SENP8 conf inactive, SENP6 confirm inactive, SENP7 conf 65.3, Casp3 select 71.5 and SENP luc ctr inactive.
`CCOc1ccc(CON=Cc2c(C)[nH]c(=O)[nH]c2=O)cc1` gave UCH37 DUB inh inactive.
CCOC(=O)/C=C(\C)N1N=C(c2ccccc2)CC1c1ccccc1 (stereo not drawn) was read as UCH37 DUB inh inactive, SENP7 inh inactive, SENP6 inh 51.9, SENP1 FRET inh inactive, SENP8 block-1 inactive, SENP8 block-2 inactive, SENP8 conf inactive, SENP6 confirm inactive, SENP7 conf 75.4, Casp3 select inactive and SENP luc ctr inactive.
For Cc1ccccc1-c1cc2c(nn1)-c1ccccc1C2=O the results were UCH37 DUB inh inactive, SENP7 inh 98, SENP6 inh 100, SENP1 FRET inh inactive, SENP8 block-1 105, SENP8 block-2 96, SENP8 conf 83, SENP6 confirm 99, SENP7 conf 102, Casp3 select 98 and SENP luc ctr 56.
O=C(O)c1cccc(NC(=O)c2cccc(S(=O)(=O)Nc3cccc([N+](=O)[O-])c3)c2)c1 was read as UCH37 DUB inh inactive, SENP7 inh inactive, SENP6 inh 65, SENP1 FRET inh inactive, SENP8 block-1 inactive, SENP8 block-2 51, SENP8 conf 72, SENP6 confirm 69, SENP7 conf 86, Casp3 select inactive and SENP luc ctr inactive.
For Cc1cccn2cc(-c3ccccc3)nc12 the results were UCH37 DUB inh inactive, SENP7 inh 69, SENP6 inh 74, SENP1 FRET inh inactive, SENP8 block-1 inactive, SENP8 block-2 53, SENP8 conf inactive, SENP6 confirm 71, SENP7 conf 93, Casp3 select 85 and SENP luc ctr 70.
Screening O=C(Nc1cc(-c2ccccc2)[nH]n1)c1ccccc1 returned UCH37 DUB inh inactive, SENP7 inh 62.4, SENP6 inh 80.3, SENP1 FRET inh inactive, SENP8 block-1 inactive, SENP8 block-2 58.9, SENP8 conf 68.1, SENP6 confirm 62.5, SENP7 conf 87.5, Casp3 select 63.0 and SENP luc ctr 70.6.
Screening O=C(CN1CCC(n2nnc3cc(F)ccc32)CC1)NNC(=O)c1ccccc1 returned UCH37 DUB inh inactive, SENP7 inh inactive, SENP6 inh inactive, SENP1 FRET inh inactive, SENP8 block-1 inactive and SENP8 block-2 inactive.
`Cc1ccccc1-c1nnc(-c2ccccc2)o1` gave UCH37 DUB inh inactive, SENP7 inh 83, SENP6 inh 87, SENP1 FRET inh inactive, SENP8 block-1 inactive, SENP8 block-2 83, SENP8 conf 78, SENP6 confirm 88, SENP7 conf 98, Casp3 select 84 and SENP luc ctr 74.
